Measured values as given in ChEMBL document CHEMBL1155876 (J Med Chem, 2008).

Key:
[1] = tested on: MCF7; assay: Antiproliferative activity against human MCF7 cells; type: functional, cell-based
Procedure, shortened: (§1)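 HCT116, HT29 or MCF7 cells were seeded on day 0 in 1:1 Ham's F12/DMEM-high glucose with 10% FBS and 2 mM L-glutamine, then kept overnight at 37 °C in 5% CO2. On day 1, inhibitor in DMSO, diluted 20-fold in serum- and glutamine-free medium, was added. Viability was read on day 4 as total ATP by CellTiter-Glo luminescence.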

[2] = tested on: HT-29; assay: Antiproliferative activity against human HT29 cells; type: functional, cell-based; procedure, shortened: as §1
[3] = target: T1, Aurora kinase A (Homo sapiens, UniProt O14965); assay: Inhibition of Aurora A
T1 sequence (O14965 whole entry): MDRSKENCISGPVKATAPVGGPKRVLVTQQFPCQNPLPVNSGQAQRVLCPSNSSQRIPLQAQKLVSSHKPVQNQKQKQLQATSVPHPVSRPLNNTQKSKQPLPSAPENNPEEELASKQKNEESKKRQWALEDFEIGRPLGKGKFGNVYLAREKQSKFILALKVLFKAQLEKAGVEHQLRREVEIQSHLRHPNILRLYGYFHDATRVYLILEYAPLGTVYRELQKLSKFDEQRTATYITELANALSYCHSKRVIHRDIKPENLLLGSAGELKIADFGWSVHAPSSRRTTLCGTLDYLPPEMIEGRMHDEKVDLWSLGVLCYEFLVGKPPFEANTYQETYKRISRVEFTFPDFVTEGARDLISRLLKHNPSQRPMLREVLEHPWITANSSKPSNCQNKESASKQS

[4] = target: T2, Aurora kinase B (Homo sapiens, UniProt Q96GD4); assay: Inhibition of Aurora B
T2 sequence (Q96GD4 whole entry): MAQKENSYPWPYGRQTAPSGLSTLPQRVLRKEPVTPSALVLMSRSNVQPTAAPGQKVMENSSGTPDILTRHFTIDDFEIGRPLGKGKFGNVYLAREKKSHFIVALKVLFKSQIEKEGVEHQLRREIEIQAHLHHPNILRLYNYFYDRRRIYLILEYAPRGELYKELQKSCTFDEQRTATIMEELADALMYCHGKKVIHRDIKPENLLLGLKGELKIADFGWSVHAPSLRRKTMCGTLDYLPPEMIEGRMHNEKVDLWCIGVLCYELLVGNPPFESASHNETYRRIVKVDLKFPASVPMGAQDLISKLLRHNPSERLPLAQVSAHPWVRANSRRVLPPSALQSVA

[5] = AUClast in CD1 mouse at 30 mg/kg, po; type: ADME, organism-based; parameters: time 0 - last, dose 30 mg/kg, route oral; details: plasma
[6] = Cmax in CD1 mouse at 30 mg/kg, po; type: ADME, organism-based; parameters: dose 30 mg/kg, route oral; details: in vivo
[7] = tested on: Mus musculus; assay: Toxicity in athymic mouse xenografted with human HCT116 cells assessed as gastrointestinal hypocellularity at 10 mg/kg, po qd; details: in vivo
[8] = Oral bioavailability in Sprague-Dawley rat 5 mg/kg; type: ADME, organism-based; details: in vivo
Procedure, shortened: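 Male Sprague-Dawley rats, three per route. Oral dose 5 mg/kg as a solution in 80% PEG; iv dose 1 mg/kg, also as an 80% PEG solution. PK parameters calculated from averaged serum levels (N = 3).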

[9] = Clearance in CD1 mouse 1 mg/kg, iv; type: ADME, organism-based; parameters: dose 1 mg/kg, route intravenous; details: in vivo
Procedure, shortened: (§2)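 A single 1 mg/kg iv dose was given. Vehicles: CD-1 mice (female, 3 per time point), 5% DMSO/5% Cremophor; SD rats (male, 3 per route), 80% PEG; beagles (male, 3 per route), 60% PEG. PK parameters were calculated from averaged serum levels (N = 3).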

[10] = target: Glycogen synthase kinase-3 beta (Homo sapiens, UniProt P49841); assay: Inhibition of GSK3-beta
Chain of Glycogen synthase kinase-3 beta (P49841 whole entry): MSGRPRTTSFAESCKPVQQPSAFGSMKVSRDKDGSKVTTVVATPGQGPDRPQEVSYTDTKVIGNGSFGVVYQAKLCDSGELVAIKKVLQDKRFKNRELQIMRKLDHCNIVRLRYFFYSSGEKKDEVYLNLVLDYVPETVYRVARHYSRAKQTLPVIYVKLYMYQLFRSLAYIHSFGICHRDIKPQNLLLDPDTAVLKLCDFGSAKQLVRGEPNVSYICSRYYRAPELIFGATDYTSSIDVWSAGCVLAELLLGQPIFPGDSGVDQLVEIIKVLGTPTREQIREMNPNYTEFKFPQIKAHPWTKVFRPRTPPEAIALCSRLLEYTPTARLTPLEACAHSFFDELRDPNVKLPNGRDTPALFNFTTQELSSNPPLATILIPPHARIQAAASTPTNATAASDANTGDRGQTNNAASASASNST

[11] = target: Vascular endothelial growth factor receptor 2 (Homo sapiens, UniProt P35968); assay: Inhibition of KDR
Chain of Vascular endothelial growth factor receptor 2 (P35968 whole entry): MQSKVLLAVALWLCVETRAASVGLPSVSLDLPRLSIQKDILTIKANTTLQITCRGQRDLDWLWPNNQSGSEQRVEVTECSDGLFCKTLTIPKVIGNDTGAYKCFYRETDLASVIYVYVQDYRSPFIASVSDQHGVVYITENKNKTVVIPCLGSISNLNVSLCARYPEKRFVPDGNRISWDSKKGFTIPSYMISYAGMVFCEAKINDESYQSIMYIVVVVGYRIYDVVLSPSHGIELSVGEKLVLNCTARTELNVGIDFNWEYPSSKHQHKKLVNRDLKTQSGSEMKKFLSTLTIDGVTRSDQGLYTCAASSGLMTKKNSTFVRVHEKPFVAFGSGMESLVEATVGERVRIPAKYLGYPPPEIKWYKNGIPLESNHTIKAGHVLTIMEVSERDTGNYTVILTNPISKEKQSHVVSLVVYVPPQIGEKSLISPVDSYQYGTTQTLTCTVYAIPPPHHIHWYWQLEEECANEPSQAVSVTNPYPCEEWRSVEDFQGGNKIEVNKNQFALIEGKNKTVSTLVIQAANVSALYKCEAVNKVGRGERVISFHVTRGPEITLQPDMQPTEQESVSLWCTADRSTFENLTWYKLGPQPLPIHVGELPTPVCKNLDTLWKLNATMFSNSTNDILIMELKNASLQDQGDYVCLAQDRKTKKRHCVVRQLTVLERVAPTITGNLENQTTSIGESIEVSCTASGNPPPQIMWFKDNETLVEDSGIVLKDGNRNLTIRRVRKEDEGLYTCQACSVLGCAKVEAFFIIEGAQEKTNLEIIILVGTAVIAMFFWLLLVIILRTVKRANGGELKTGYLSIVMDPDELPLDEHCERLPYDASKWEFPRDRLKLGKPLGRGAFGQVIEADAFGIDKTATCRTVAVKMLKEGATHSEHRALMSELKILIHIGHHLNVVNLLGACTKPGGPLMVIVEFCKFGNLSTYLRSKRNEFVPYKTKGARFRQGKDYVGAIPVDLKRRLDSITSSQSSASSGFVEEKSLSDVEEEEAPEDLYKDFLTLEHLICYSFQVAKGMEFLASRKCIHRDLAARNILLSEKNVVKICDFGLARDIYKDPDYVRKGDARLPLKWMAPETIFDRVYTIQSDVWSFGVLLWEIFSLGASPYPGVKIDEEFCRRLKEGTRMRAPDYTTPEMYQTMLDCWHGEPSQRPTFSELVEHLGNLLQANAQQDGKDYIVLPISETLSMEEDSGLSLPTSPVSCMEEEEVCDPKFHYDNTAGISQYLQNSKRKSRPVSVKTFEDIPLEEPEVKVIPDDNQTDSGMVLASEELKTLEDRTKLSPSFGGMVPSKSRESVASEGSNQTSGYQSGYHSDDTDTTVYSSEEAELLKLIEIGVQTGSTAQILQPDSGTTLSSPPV

[12] = Oral bioavailability in Beagle dog 5 mg/kg; type: ADME, organism-based, Canis lupus familiaris; details: in vivo
Procedure, shortened: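 Three male beagles per route. Oral dose 5 mg/kg given as a solution in 80% PEG; iv comparator 1 mg/kg delivered in 60% PEG. Mean serum concentrations (N = 3) used to derive PK parameters.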

[13] = tested on: Mus musculus; assay: Toxicity in athymic mouse xenografted with human HCT116 cells assessed as bone marrow depletion at 10 mg/kg, po qd; type: organism-based, HCT-116; parameters: dose 10 mg/kg, route oral; details: in vivo
Procedure, shortened: (§3)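 Female athymic nude mice, 5 × 10^6 HCT-116 cells injected subcutaneously in the right flank. At a mean tumor volume of ~150 mm3, mice were randomized to groups (N = 10). Oral QD dosing at 0, 1, 2.5, 5 or 10 mg/kg as a suspension in 20% HP-β-cyclodextrin (100 µL). Three mice per group were taken for PD after 2 days; the rest were dosed for 21 days. Body weight was followed, with euthanasia at 20% weight loss.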

[14] = tested on: Mus musculus; assay: Oral bioavailability in CD1 mouse 5 mg/kg; type: ADME, organism-based; details: in vivo
Procedure, shortened: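 Female CD-1 mice, three per time point. Oral dose 5 mg/kg as a solution in 80% polyethylene glycol; iv reference dose 1 mg/kg as a solution in 5% DMSO, 5% Cremophor. PK parameters calculated from mean serum levels (N = 3).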

[15] = Clearance in Sprague-Dawley rat 1 mg/kg, iv; type: ADME, organism-based; parameters: dose 1 mg/kg, route intravenous; details: in vivo; procedure, shortened: as §2
[16] = tested on: Mus musculus; assay: Toxicity in athymic mouse xenografted with human HCT116 cells assessed as loss of body weight at 10 mg/kg, po qd; type: organism-based, HCT-116; parameters: dose 10 mg/kg, route oral; details: in vivo; procedure, shortened: as §3
[17] = target: Receptor-type tyrosine-protein kinase FLT3 (Homo sapiens, UniProt P36888); assay: Inhibition of Flt3
Chain of Receptor-type tyrosine-protein kinase FLT3 (P36888 whole entry): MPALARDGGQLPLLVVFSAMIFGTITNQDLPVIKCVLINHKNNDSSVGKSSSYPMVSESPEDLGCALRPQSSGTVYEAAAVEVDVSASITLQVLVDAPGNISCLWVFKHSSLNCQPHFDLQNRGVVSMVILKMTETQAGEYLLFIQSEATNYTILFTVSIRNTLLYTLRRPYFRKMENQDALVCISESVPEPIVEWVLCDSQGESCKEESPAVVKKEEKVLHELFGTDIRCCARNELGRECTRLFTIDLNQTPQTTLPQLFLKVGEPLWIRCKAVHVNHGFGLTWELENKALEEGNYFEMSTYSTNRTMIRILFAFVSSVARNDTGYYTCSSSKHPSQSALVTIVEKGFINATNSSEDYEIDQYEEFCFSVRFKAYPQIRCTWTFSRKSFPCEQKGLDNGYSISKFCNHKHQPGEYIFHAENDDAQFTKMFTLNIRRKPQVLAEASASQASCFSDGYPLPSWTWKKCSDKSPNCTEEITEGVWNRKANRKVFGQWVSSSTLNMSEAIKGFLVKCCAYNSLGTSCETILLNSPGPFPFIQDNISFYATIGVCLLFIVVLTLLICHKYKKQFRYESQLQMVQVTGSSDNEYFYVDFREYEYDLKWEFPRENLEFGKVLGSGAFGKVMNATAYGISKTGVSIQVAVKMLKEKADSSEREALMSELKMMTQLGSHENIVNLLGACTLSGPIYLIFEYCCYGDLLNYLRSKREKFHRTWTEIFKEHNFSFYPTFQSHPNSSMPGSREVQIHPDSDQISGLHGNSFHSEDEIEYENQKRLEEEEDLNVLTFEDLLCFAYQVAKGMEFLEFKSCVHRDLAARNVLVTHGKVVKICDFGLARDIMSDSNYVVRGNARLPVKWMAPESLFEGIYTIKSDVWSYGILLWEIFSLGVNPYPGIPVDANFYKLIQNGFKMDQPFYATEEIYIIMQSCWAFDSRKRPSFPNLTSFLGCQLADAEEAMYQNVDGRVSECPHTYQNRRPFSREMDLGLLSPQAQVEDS

[18] = Clearance in Beagle dog 1 mg/kg, iv; type: ADME, organism-based, Canis lupus familiaris; parameters: dose 1 mg/kg, route intravenous; details: in vivo; procedure, shortened: as §2
[19] = target: Cyclin-dependent kinase 2 (Homo sapiens, UniProt P24941); assay: Inhibition of CDK2/CyclinA
[20] = target: T1, Aurora kinase A; assay: Inhibition of Aurora A in human HCT cells assessed as loss of autophosphorylation of Aurora A; type: cell-based
[21] = target: Proto-oncogene tyrosine-protein kinase Src (Homo sapiens, UniProt P12931); assay: Inhibition of Src
Chain of Proto-oncogene tyrosine-protein kinase Src (P12931 2-536 limits assumed): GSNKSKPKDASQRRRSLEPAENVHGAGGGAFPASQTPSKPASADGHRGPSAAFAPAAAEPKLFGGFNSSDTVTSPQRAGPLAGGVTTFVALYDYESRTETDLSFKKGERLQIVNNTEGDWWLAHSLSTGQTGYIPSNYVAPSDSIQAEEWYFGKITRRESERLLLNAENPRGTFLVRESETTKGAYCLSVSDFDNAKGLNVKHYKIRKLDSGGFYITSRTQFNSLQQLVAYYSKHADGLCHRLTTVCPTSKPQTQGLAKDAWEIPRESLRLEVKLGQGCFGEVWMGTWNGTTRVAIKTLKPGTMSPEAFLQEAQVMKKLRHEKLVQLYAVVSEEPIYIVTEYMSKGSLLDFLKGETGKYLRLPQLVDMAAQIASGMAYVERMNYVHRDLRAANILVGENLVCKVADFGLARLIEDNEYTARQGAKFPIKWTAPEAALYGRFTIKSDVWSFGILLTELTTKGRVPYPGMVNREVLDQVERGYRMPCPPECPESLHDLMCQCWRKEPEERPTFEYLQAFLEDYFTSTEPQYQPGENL

[22] = target: T2, Aurora kinase B; assay: Inhibition of Aurora B assessed as loss of phospho histone H3 in human HCT cells; type: cell-based
[23] = target: T2, Aurora kinase B; assay: Inhibition of Aurora B assessed as loss of phospho histone H3 in human […] cells; type: cell-based
[24] = target: Serine/threonine-protein kinase Chk1 (Homo sapiens, UniProt O14757); assay: Inhibition of Chk1
Chain of Serine/threonine-protein kinase Chk1 (O14757 whole entry): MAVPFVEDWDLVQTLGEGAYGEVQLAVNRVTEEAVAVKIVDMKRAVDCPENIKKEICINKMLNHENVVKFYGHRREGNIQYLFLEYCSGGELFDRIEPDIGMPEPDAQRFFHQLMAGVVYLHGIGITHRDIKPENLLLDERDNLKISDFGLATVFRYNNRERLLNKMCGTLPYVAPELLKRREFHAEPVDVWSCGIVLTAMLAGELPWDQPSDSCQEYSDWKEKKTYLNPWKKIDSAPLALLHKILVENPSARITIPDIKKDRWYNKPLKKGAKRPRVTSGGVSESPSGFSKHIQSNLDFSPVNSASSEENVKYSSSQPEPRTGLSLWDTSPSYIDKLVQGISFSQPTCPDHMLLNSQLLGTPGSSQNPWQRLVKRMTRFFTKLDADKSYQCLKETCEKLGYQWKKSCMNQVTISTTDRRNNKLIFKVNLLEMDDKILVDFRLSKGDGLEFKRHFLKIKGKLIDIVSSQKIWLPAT

[25] = tested on: HCT-116; assay: Antiproliferative activity against human HCT116 cells

Cc1[nH]nc2c1CCc1c-2[nH]c2ccccc12
IC50 [1]: 4500 nM
IC50 [2]: > 20000 nM
IC50 [3]: 51 nM
IC50 [4]: 220 nM

CCN1C(=O)C(C)(C)c2cc3nc(-c4cc(C)[nH]n4)[nH]c3cc21
AUC(0-t) [5]: 180 µM·h
Cmax [6]: 51 µM
IC50 [3]: 69 nM
IC50 [4]: 130 nM

Cc1cc(-c2nc3cc4c(cc3[nH]2)NC(=O)C4(C)C)n[nH]1
AUC(0-t) [5]: 1.5 µM·h
Cmax [6]: 0.88 µM
IC50 [3]: 180 nM
IC50 [4]: 150 nM

c1ccc2c3c([nH]c2c1)-c1n[nH]c(C2CC2)c1CC3
IC50 [3]: 110 nM

Cc1cc(-c2cc3ccccc3[nH]2)n[nH]1
IC50 [3]: 1100 nM
IC50 [4]: 510 nM

Cc1[nH]nc2c1CCCc1c-2[nH]c2cc3c(cc12)C(C)(C)C(=O)N3
IC50 [1]: 1500 nM
IC50 [2]: 2600 nM
IC50 [3]: 72 nM
IC50 [4]: 86 nM

Cc1[nH]nc2c1CCCc1c-2[nH]c2cc3c(cc12)NC(=O)C3(C)C
IC50 [1]: 100 nM
IC50 [2]: 30 nM
IC50 [3]: 2 nM

c1ccc2c3c([nH]c2c1)-c1n[nH]cc1CC3
IC50 [3]: 300 nM

CCN1C(=O)C(C)(C)c2cc3[nH]c4c(c3cc21)CCCc1c-4n[nH]c1C
Activity [7]: Toxic
bioavailability [8]: 97%
clearance [9]: 25 mL/min/kg
IC50 [10]: 7700 nM
IC50 [11]: 12 nM
bioavailability [12]: 56%
Activity [13]: Toxic
F [14]: 178%
clearance [15]: 22 mL/min/kg
Activity [16]: Toxic
IC50 [17]: 2 nM
clearance [18]: 34 mL/min/kg
IC50 [19]: 15000 nM
IC50 [20]: 160 nM
IC50 [21]: 250 nM
IC50 [22]: 310 nM
IC50 [4]: 5 nM
IC50 [23]: 100 nM
IC50 [24]: 85 nM

Cc1[nH]nc2c1CCCC1c3ccccc3NC21 (stereo not given)
IC50 [1]: 670 nM
IC50 [2]: 2600 nM
IC50 [3]: 42 nM
IC50 [4]: 22 nM

OCc1[nH]nc2c1CCc1c-2[nH]c2ccccc12
IC50 [3]: 340 nM

Cc1cc(Nc2cc(N3CCN(C)CC3)nc(Sc3ccc(NC(=O)C4CC4)cc3)n2)n[nH]1 [TOZASERTIB]
IC50 [1]: 48 nM
IC50 [25]: 53 nM
IC50 [2]: 150 nM

Cc1[nH]nc2c1Cc1c-2[nH]c2ccccc12
IC50 [1]: > 20000 nM
IC50 [2]: > 20000 nM
IC50 [3]: 870 nM
IC50 [4]: 880 nM

CCOC(=O)c1[nH]nc2c1CCc1c-2[nH]c2ccccc12
IC50 [3]: 5700 nM
